{"source": "the EternaBench riboswitch data", "tested_on": "MS2 coat protein", "assay": "apparent Kd, MS2 coat protein; higher = weaker binding; RNA-MaP array; FMN 200 µM where present", "procedure,_shortened": "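The apparent Kd comes from binding curves fitted cluster by cluster, filtered, and summarised as a median. Those curves followed SNAP-549-labelled MS2 coat protein from 0.7 or 1.5 nM, doubling to 3 µM, on Illumina sequencing-chip clusters where stalled E. coli RNA polymerase had transcribed the designs, without and then with constant ligand. The buffer was 100 mM Tris-HCl pH 7.5, 80 mM KCl, 4 mM MgCl2, BSA, DTT, yeast tRNA and Tween-20, and green signal was normalised to red-channel RNA signal and control-cluster median Fmax.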", "key": {"[1]": {"conditions": "designed as: ON switch for flavin mononucleotide, no ligand"}, "[2]": {"conditions": "ligand present: flavin mononucleotide, designed as: ON switch for flavin mononucleotide"}, "[3]": {"conditions": "designed as: OFF switch for flavin mononucleotide, no ligand"}, "[4]": {"conditions": "ligand present: flavin mononucleotide, designed as: OFF switch for flavin mononucleotide"}}}
{"sequence": "UUACUCAUGUAAGGAUAUGCAGCCGUUUCGGCUGCAGAAGGUACUAUAAUACAUGAGGAUCACCCAUGUCUAUAAAAUAAAGGC", "values": [{"measurement": "apparent Kd", "setting": "[1]", "result": 48.9, "unit": "nM"}, {"measurement": "apparent Kd", "setting": "[2]", "result": 50.2, "unit": "nM"}]}
{"sequence": "UUAAUGUGAGGAUAUCAGGUGUGAUAGAGUAAUGGUAAAUCUGAGAAGGCACAUGAGGAUCACCCAUGUUCUUC", "values": [{"measurement": "apparent Kd", "setting": "[3]", "result": 23, "unit": "nM"}, {"measurement": "apparent Kd", "setting": "[4]", "result": 33.8, "unit": "nM"}]}
{"sequence": "GUUAAACAUGAGGAUCACCCAUGUAAGGAUAUGCUGCGGUAGAGAUGAAGUGAAUGCAGCAGAAGGUACAAUUG", "values": [{"measurement": "apparent Kd", "setting": "[3]", "result": 124, "unit": "nM"}, {"measurement": "apparent Kd", "setting": "[4]", "result": 109, "unit": "nM"}]}
{"sequence": "CCGGAAACGGGUAGCUGUACAUGAGGAUCACCCAUGUGAUCAUAGGAUAUGGAUGGUAAUUCCAUCCAGAAGGAUGUCAGCUAC", "values": [{"measurement": "apparent Kd", "setting": "[1]", "result": 216, "unit": "nM"}, {"measurement": "apparent Kd", "setting": "[2]", "result": 715, "unit": "nM"}]}
{"sequence": "AGGAAGUAAAGAGACAUGAGGAUCACCCAUGUGACUGCAUCACAGGAUAUGUCGAGCGAAGCACAACAGAAGGGUGAUCAGGGC", "values": [{"measurement": "apparent Kd", "setting": "[1]", "result": 65.2, "unit": "nM"}, {"measurement": "apparent Kd", "setting": "[2]", "result": 120, "unit": "nM"}]}
{"sequence": "UCAUAUAUACAAGGAUAUCAAUGAUUUGUAGAUCCUACAUGAGGAUCACCCAUGUUUUUAUAUUUUGAGAAGGUGUAGUGUCUU", "values": [{"measurement": "apparent Kd", "setting": "[1]", "result": 178, "unit": "nM"}, {"measurement": "apparent Kd", "setting": "[2]", "result": 352, "unit": "nM"}]}
{"sequence": "UGUCGGAGCAGAGGAUAUUACAUGAGGAUCACCCAUGUAUGAACCAAUAACUGGAAACAGCAAUGUAAGAAGGCUGCUCCGACA", "values": [{"measurement": "apparent Kd", "setting": "[3]", "result": 7.6, "unit": "nM"}, {"measurement": "apparent Kd", "setting": "[4]", "result": 42.5, "unit": "nM"}]}
{"sequence": "CGGCAAUGACGAGGAUAUAGACAUGAGGAUCACCCAUGUAACAGUAUUACAGGGCGUCUUCUCGGCUAGAAGGCGUUCUAUGCC", "values": [{"measurement": "apparent Kd", "setting": "[3]", "result": 59.4, "unit": "nM"}, {"measurement": "apparent Kd", "setting": "[4]", "result": 62.6, "unit": "nM"}]}
{"sequence": "GCGACGAAAGUCGAACGAUGUAGCAGAAGGACAUGAGGAUCACCCAUGUCAGCUGUAACAGCCAUGUAGGAUAUGCUACAUCGA", "values": [{"measurement": "apparent Kd", "setting": "[3]", "result": 4.26, "unit": "nM"}, {"measurement": "apparent Kd", "setting": "[4]", "result": 5.11, "unit": "nM"}]}
{"sequence": "GGAUCACAAAGUGAUCCAAUACGAACAUGAGGAUCACCCAUGUAGGAUAUGCUACUCAAAGAGUAGCAGAAGGACAUGUGCCUU", "values": [{"measurement": "apparent Kd", "setting": "[3]", "result": 35.4, "unit": "nM"}, {"measurement": "apparent Kd", "setting": "[4]", "result": 296, "unit": "nM"}]}
{"sequence": "AGUCGGAGCAGAGGAUAUAUACAUGAGGAUCACCCAUGUAAAGAUCAAAGCUGGAAACAGCAAGUAUAGAAGGCUGCUCCGACA", "values": [{"measurement": "apparent Kd", "setting": "[3]", "result": 90.5, "unit": "nM"}, {"measurement": "apparent Kd", "setting": "[4]", "result": 271, "unit": "nM"}]}
{"sequence": "AACAGGUUCACAUGAGGAUCACCCAUGUUAGCCUAAUGUAGGAGAAGGACGGUAGCUGGGCUGACGUAGGAUAUCCUACUGUGA", "values": [{"measurement": "apparent Kd", "setting": "[1]", "result": 5.08, "unit": "nM"}, {"measurement": "apparent Kd", "setting": "[2]", "result": 5.11, "unit": "nM"}]}
{"sequence": "GUGCGGUAGGAGAAGGACGGAGGCUUCAUUACAUACAUGAGGAUCACCCAUGUAGGAUAUCCUACCUCACGCGGCCUCCUUCUG", "values": [{"measurement": "apparent Kd", "setting": "[3]", "result": 6.52, "unit": "nM"}, {"measurement": "apparent Kd", "setting": "[4]", "result": 7.65, "unit": "nM"}]}
{"sequence": "GGGUACAUCGGAGGAUAUCAUGUAAAUACAUGAGGAUCACCCAUGUCGAUGGAGACAUCGGAGAUUGAGAAGGCCGCUGUACCG", "values": [{"measurement": "apparent Kd", "setting": "[1]", "result": 176, "unit": "nM"}, {"measurement": "apparent Kd", "setting": "[2]", "result": 9.92, "unit": "nM"}]}
{"sequence": "AACAGUACAGGAUAUACAUGAGGAUCACCCAUGUGAGAAUUAAGUGGCGAACCACAAAGUAGAAGGGUACUGGA", "values": [{"measurement": "apparent Kd", "setting": "[3]", "result": 59.6, "unit": "nM"}, {"measurement": "apparent Kd", "setting": "[4]", "result": 197, "unit": "nM"}]}
{"sequence": "AAGCGACGAGGAUAUCGGUGGCUGAACAUGAGGAUCACCCAUGUGAACCGAUGGCAGUGUCGAGAAGGUGUUGAGU", "values": [{"measurement": "apparent Kd", "setting": "[3]", "result": 13.9, "unit": "nM"}, {"measurement": "apparent Kd", "setting": "[4]", "result": 16.1, "unit": "nM"}]}
{"sequence": "AAUAACAGAGGAUAUACUAUUUUAUGUGUUUGUUGUUUUGAACAUGAGGAUCACCCAUGUAGAAGGCUGAGUAA", "values": [{"measurement": "apparent Kd", "setting": "[3]", "result": 27.9, "unit": "nM"}, {"measurement": "apparent Kd", "setting": "[4]", "result": 30.3, "unit": "nM"}]}
{"sequence": "AUAUGGAAUACAGGAUAUGUAAGUUUUAAGUGUAUUGGUUAUUACUUAACAACAGAAGGGUAUUACAUGAGGAUCACCCAUGUA", "values": [{"measurement": "apparent Kd", "setting": "[1]", "result": 12.8, "unit": "nM"}, {"measurement": "apparent Kd", "setting": "[2]", "result": 10, "unit": "nM"}]}
{"sequence": "AGCAAGUAUACAUGAGGAUCACCCAUGUUUUUUAGGGUUUUCAGAAGGUACAUUUUGAGAUAGAGUAAGGAUAUGAAAUAUGCG", "values": [{"measurement": "apparent Kd", "setting": "[1]", "result": 101, "unit": "nM"}, {"measurement": "apparent Kd", "setting": "[2]", "result": 45.7, "unit": "nM"}]}
{"sequence": "CACACAUGUGGAGGAUAUGUAGUUAACAUAAGCGCAGAAGGCCACAUGAGGAUCACCCAUGUCCGGCAUUAGCCGAUGUUGAUC", "values": [{"measurement": "apparent Kd", "setting": "[3]", "result": 108, "unit": "nM"}, {"measurement": "apparent Kd", "setting": "[4]", "result": 397, "unit": "nM"}]}
{"sequence": "UAAAAGUCAGGAUAUGCGAAGGCGUCUGAUAGACGAGGCUAGCAGAAGGGACAUGAGGAUCACCCAUGUGAAAU", "values": [{"measurement": "apparent Kd", "setting": "[3]", "result": 51.8, "unit": "nM"}, {"measurement": "apparent Kd", "setting": "[4]", "result": 138, "unit": "nM"}]}
{"sequence": "CAUUAAUUCAUUAUAGUAAUUAUACAGGAUAUGUAACAUGAGGAUCACCCAUGUAUUCUUGGUUAACAGAAGGGUAUUACAAGU", "values": [{"measurement": "apparent Kd", "setting": "[3]", "result": 16.5, "unit": "nM"}, {"measurement": "apparent Kd", "setting": "[4]", "result": 28.4, "unit": "nM"}]}
{"sequence": "GAAGUUCUCCAGAAGGCACAUGAGGAUCACCCAUGUAAAAGAGCCUUAAUGUGAGGAUAUGGAAGCUGCUUCAUAGAUGACAUA", "values": [{"measurement": "apparent Kd", "setting": "[3]", "result": 6.61, "unit": "nM"}, {"measurement": "apparent Kd", "setting": "[4]", "result": 26.5, "unit": "nM"}]}
